Values after ≈ are worked out from the molar mass of the structure shown.
Columns and labels:
Assay type in all cases: functional
[1] = system: Escherichia coli; assay: Antibacterial activity against Escherichia coli by transcription and translation assay
Procedure, shortened: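 Coupled in vitro transcription and translation system from Escherichia coli with a luciferase reporter; inhibition is read as loss of luciferase signal.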

[2] = system: Staphylococcus aureus; assay: Antibacterial activity against Staphylococcus aureus UC-76 SA-1
Procedure, shortened: (§1)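 MIC determined by broth microdilution following Clinical and Laboratory Standards Institute (formerly NCCLS) guidelines, across a panel of Gram-positive and fastidious Gram-negative organisms.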

[3] = system: Streptococcus pneumoniae; assay: Antibacterial activity against Streptococcus pneumoniae SVI SP-3; procedure, shortened: as §1
[4] = system: Streptococcus pyogenes; assay: Antibacterial activity against Streptococcus pyogenes C-203; procedure, shortened: as §1
[5] = system: Enterococcus faecalis; assay: Antibacterial activity against Enterococcus faecalis MGH-2 EF1-1; procedure, shortened: as §1
[6] = system: Haemophilus influenzae; assay: Antibacterial activity against Haemophilus influenzae HI3542; conditions: HI-3542; procedure, shortened: as §1
[7] = system: Moraxella catarrhalis; assay: Antibacterial activity against Moraxella catarrhalis BC-3531; procedure, shortened: as §1

Compound | IC50 [1] | MIC [2] | MIC [3] | MIC [4] | MIC [5] | MIC [6] | MIC [7]
CC(=O)NC[C@H]1CN(c2cnc3c(c2)CCCCC3=O)C(=O)O1 | 13 µM | 8 µg/mL (≈ 25.2 µM) | 16 µg/mL (≈ 50.4 µM) | 4 µg/mL (≈ 12.6 µM) | 8 µg/mL (≈ 25.2 µM) | – | –
CC(=O)NC[C@H]1CN(c2ccc3c(c2)CCC/C(=C\c2ccc(CCO)cc2)C3=O)C(=O)O1 | 2.6 µM | 1 µg/mL (≈ 2.23 µM) | 0.25 µg/mL (≈ 0.557 µM) | – | 0.5 µg/mL (≈ 1.11 µM) | 16 µg/mL (≈ 35.7 µM) | 4 µg/mL (≈ 8.92 µM)
CC(=O)NC[C@H]1CN(c2ccc3c(c2)CCC/C(=C\c2ccc(F)cc2)C3=O)C(=O)O1 | 2.7 µM | 0.5 µg/mL (≈ 1.18 µM) | 0.25 µg/mL (≈ 0.592 µM) | – | 0.5 µg/mL (≈ 1.18 µM) | 2 µg/mL (≈ 4.73 µM) | 2 µg/mL (≈ 4.73 µM)
CC(=O)NC[C@H]1CN(c2ccc3c(c2F)CCCCC3=O)C(=O)O1 | 8.9 µM | 16 µg/mL (≈ 47.9 µM) | 4 µg/mL (≈ 12 µM) | 8 µg/mL (≈ 23.9 µM) | 8 µg/mL (≈ 23.9 µM) | – | –
CC(=O)NC[C@H]1CN(c2cc3c(cc2F)C(=O)CCCC3)C(=O)O1 | 90 µM | 64 µg/mL (≈ 191 µM) | 32 µg/mL (≈ 95.7 µM) | 32 µg/mL (≈ 95.7 µM) | 64 µg/mL (≈ 191 µM) | – | –
CC(=O)NC[C@H]1CN(c2ccc3c(c2)CCC/C(=C\c2ccc(OCCCN(C)C)cc2)C3=O)C(=O)O1 | 1.2 µM | 1 µg/mL (≈ 1.98 µM) | 0.125 µg/mL (≈ 0.247 µM) | – | 0.5 µg/mL (≈ 0.989 µM) | 16 µg/mL (≈ 31.6 µM) | 4 µg/mL (≈ 7.91 µM)
CC(=O)NC[C@H]1CN(c2ccc3c(c2)CCC/C(=C\c2ccc(OCCN(C)C)cc2)C3=O)C(=O)O1 | 1.5 µM | 2 µg/mL (≈ 4.07 µM) | 0.25 µg/mL (≈ 0.509 µM) | – | 2 µg/mL (≈ 4.07 µM) | 32 µg/mL (≈ 65.1 µM) | 8 µg/mL (≈ 16.3 µM)
CC(=O)NC[C@H]1CN(c2cc(F)c3c(c2)CCCCC3=O)C(=O)O1 | 9.4 µM | 8 µg/mL (≈ 23.9 µM) | 2 µg/mL (≈ 5.98 µM) | 2 µg/mL (≈ 5.98 µM) | 4 µg/mL (≈ 12 µM) | – | –
CC(=O)NC[C@H]1CN(c2cc(F)c3c(c2F)CCCCC3=O)C(=O)O1 | 14 µM | 32 µg/mL (≈ 90.8 µM) | 8 µg/mL (≈ 22.7 µM) | 16 µg/mL (≈ 45.4 µM) | 16 µg/mL (≈ 45.4 µM) | – | –
CC(=O)NC[C@H]1CN(c2ccc3c(c2)CCC/C(=C\c2cccc(C#N)c2)C3=O)C(=O)O1 | 1.7 µM | 0.5 µg/mL (≈ 1.16 µM) | 0.25 µg/mL (≈ 0.582 µM) | – | 0.25 µg/mL (≈ 0.582 µM) | 32 µg/mL (≈ 74.5 µM) | 2 µg/mL (≈ 4.66 µM)
CC(=O)NC[C@H]1CN(c2ccc3c(c2)CCC/C(=C\c2ccc(S(C)(=O)=O)cc2)C3=O)C(=O)O1 | 2.8 µM | 1 µg/mL (≈ 2.07 µM) | 0.25 µg/mL (≈ 0.518 µM) | – | 0.5 µg/mL (≈ 1.04 µM) | 16 µg/mL (≈ 33.2 µM) | 4 µg/mL (≈ 8.29 µM)
CC(=O)NC[C@H]1CN(c2ccc(N3CCOCC3)c(F)c2)C(=O)O1 [LINEZOLID] | 3.3 µM | – | – | 1 µg/mL (≈ 2.96 µM) | – | 16 µg/mL (≈ 47.4 µM) | –

Now from value to compound:

IC50 [1] | MIC [2] | MIC [3] | MIC [4] | MIC [5] | MIC [6] | MIC [7] | Compound
8 µM | 64 µg/mL (≈ 212 µM) | 8 µg/mL (≈ 26.5 µM) | 2 µg/mL (≈ 6.61 µM) | > 64 µg/mL | – | – | CC(=O)NC[C@H]1CN(c2ccc3c(c2)CCCCC3)C(=O)O1
1.3 µM | 1 µg/mL (≈ 3.33 µM) | 0.5 µg/mL (≈ 1.66 µM) | 0.5 µg/mL (≈ 1.66 µM) | 1 µg/mL (≈ 3.33 µM) | – | – | CC(=O)NC[C@H]1CN(c2ccc3c(c2)CCCC=C3)C(=O)O1
3.9 µM | 1 µg/mL (≈ 3.16 µM) | 0.5 µg/mL (≈ 1.58 µM) | 0.5 µg/mL (≈ 1.58 µM) | 0.5 µg/mL (≈ 1.58 µM) | – | – | CC(=O)NC[C@H]1CN(c2ccc3c(c2)CCCCC3=O)C(=O)O1
4 µM | 32 µg/mL (≈ 106 µM) | 8 µg/mL (≈ 26.5 µM) | 16 µg/mL (≈ 52.9 µM) | 16 µg/mL (≈ 52.9 µM) | – | – | CC(=O)NC[C@H]1CN(c2ccc3c(c2)C(=O)CCC3)C(=O)O1
1.6 µM | 1 µg/mL (≈ 2.45 µM) | 0.25 µg/mL (≈ 0.614 µM) | – | 0.5 µg/mL (≈ 1.23 µM) | 16 µg/mL (≈ 39.3 µM) | 4 µg/mL (≈ 9.82 µM) | CC(=O)NC[C@H]1CN(c2ccc3c(c2)CCC/C(=C\c2cccn2C)C3=O)C(=O)O1
0.95 µM | 0.5 µg/mL (≈ 1.19 µM) | 0.125 µg/mL (≈ 0.297 µM) | – | 0.5 µg/mL (≈ 1.19 µM) | 8 µg/mL (≈ 19 µM) | 2 µg/mL (≈ 4.76 µM) | CC(=O)NC[C@H]1CN(c2ccc3c(c2)CCC/C(=C\c2ccc(O)cc2)C3=O)C(=O)O1
1.7 µM | 1 µg/mL (≈ 2.47 µM) | 0.5 µg/mL (≈ 1.23 µM) | – | 1 µg/mL (≈ 2.47 µM) | 16 µg/mL (≈ 39.5 µM) | 8 µg/mL (≈ 19.7 µM) | CC(=O)NC[C@H]1CN(c2ccc3c(c2)CCC/C(=C\c2ccncc2)C3=O)C(=O)O1
5.9 µM | 4 µg/mL (≈ 12.1 µM) | 4 µg/mL (≈ 12.1 µM) | 2 µg/mL (≈ 6.05 µM) | 8 µg/mL (≈ 24.2 µM) | – | – | CC(=O)NC[C@H]1CN(c2ccc3c(c2)CCCCCC3=O)C(=O)O1
2.7 µM | 1 µg/mL (≈ 2.47 µM) | 0.25 µg/mL (≈ 0.618 µM) | – | 0.5 µg/mL (≈ 1.24 µM) | 16 µg/mL (≈ 39.6 µM) | 4 µg/mL (≈ 9.89 µM) | CC(=O)NC[C@H]1CN(c2ccc3c(c2)CCC/C(=C\c2ccccc2)C3=O)C(=O)O1
1.1 µM | 2 µg/mL (≈ 4.87 µM) | 0.125 µg/mL (≈ 0.305 µM) | – | 0.5 µg/mL (≈ 1.22 µM) | 2 µg/mL (≈ 4.87 µM) | 1 µg/mL (≈ 2.44 µM) | CC(=O)NC[C@H]1CN(c2ccc3c(c2)CCC/C(=C\c2ccsc2)C3=O)C(=O)O1
9.3 µM | 2 µg/mL (≈ 6.28 µM) | 1 µg/mL (≈ 3.14 µM) | 1 µg/mL (≈ 3.14 µM) | 2 µg/mL (≈ 6.28 µM) | – | – | CC(=O)NC[C@H]1CN(c2cc(F)c3c(c2)CCCC=C3)C(=O)O1
7.5 µM | 2 µg/mL (≈ 7.24 µM) | 2 µg/mL (≈ 7.24 µM) | 1 µg/mL (≈ 3.62 µM) | 2 µg/mL (≈ 7.24 µM) | – | – | CC(=O)NC[C@H]1CN(c2ccc(C(C)=O)cc2)C(=O)O1 [DUP-721]
21 µM | 8 µg/mL (≈ 27.7 µM) | 2 µg/mL (≈ 6.94 µM) | 2 µg/mL (≈ 6.94 µM) | 8 µg/mL (≈ 27.7 µM) | – | – | CC(=O)NC[C@H]1CN(c2ccc3c(c2)CCC3=O)C(=O)O1 [PNU-82965]

From ChEMBL document CHEMBL1137280, “Synthesis and structure-activity studies of novel benzocycloheptanone oxazolidinone antibacterial agents” (Bioorg Med Chem Lett, 2006)
